# From PubChem
# FN deposit inh – fibronectin deposition inhibition; AH1F fibroblasts, Alexa488-fibronectin deposition fluorescence, overnight; inhibition, % at 12.6 µM; 350,000 tested, 0.086% active; AID 743247;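 active means mean inhibition across replicates of 30% or more, regardless of how many single replicates reach that level; inconclusive means mean under 30% yet at least half of replicates reach 30%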;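 further: positive control wells lacked labelled fibronectin entirely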
#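 Schedule: 1 h cell adhesion before compound, then overnight fibronectin incubation; test system: AH1F fibroblast monolayer depositing Alexa488-labelled fibronectin into matrix; quantity: 10000 AH1F cells per well; probe or stimulus: fluorescent fibronectin at 24 nM final; signal: fluorescence, ex 485 nm, em 525 nm; evaluation: percent inhibition as loss of matrix-bound fibronectin fluorescence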
# Env fusion inh – inhibitors of HIV Env-mediated cell fusion | HeLa-JRFL Env/CEM21 cell fusion, luciferase | inhibition, % at 12.3 µM | 360,000 tested, 1.1% active | AID 651610;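 active means mean replicate inhibition score of at least 50 and every replicate individually at or above 50; inconclusive means only one of the two criteria met; inactive means mean below 50 and not all replicates reaching 50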;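 further: 0% = plate neutral controls and 100% = maraviroc near 300 nM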
# Ecoli rRNA inh – inhibitors of bacterial rRNA selective over humanized ribosomes | GFP signal change (wild-type ribosome), % (concentration not given with the values) | E. coli WT GFP vs humanized-ribosome RFP mutants, fluorescence, 24 h; stronger effect = lower value; DMSO median 0, no signal -100 | AID 720706 | 350,000 tested, 1.6% active;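 active means significant combined selectivity score with lowered wild-type GFP, culture density cut under 30%, mutant RFP and density less affected; inactive means any of these conditions unmet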
# miR122 inh – blocks miR-122 activity in Huh7 sensor cells | Huh7 miR-122 Renilla luciferase sensor, 48 h; neutral wells = 0, positive control = 100 | activation (reporter increase), % at 12.5 µM | 340,000 tested, 0.3% active | AID 602342;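 active means mean replicate activation score at least 90 and every replicate individually at or above 90; inconclusive means only one of the two criteria met; inactive means neither criterion met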;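 further: higher luciferase means less miR-122 activity so hits act as miR-122 inhibitors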
# Vif imaging – blocks HIV Vif function. AID 602346. inhibition, % at 7.49 µM. HEK293T cells, Vif self-association by quenched fluorescence, imaging, 24 h. 340,000 tested, 0.35% active; in the data active means inhibition above about 50%, passing the limit was not always enough; inconclusive means no clear call, values can overlap the other calls; inactive means below about 31%
# S100A4 inh HTS – blocks human S100A4 binding to myosin IIA peptide; P26447; S100A4/TAMRA-MyoIIA peptide fluorescence polarization; inhibition, % at 10.7 µM; 360,000 tested, 0.14% active; AID 652163;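 active means mean inhibition of at least 70% across replicates, with every replicate also reaching that level; inconclusive means mean inhibition reaches 70% but some replicates fall short; inactive means mean inhibition below 70%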
# Target sequence (P26447 whole entry, looked up): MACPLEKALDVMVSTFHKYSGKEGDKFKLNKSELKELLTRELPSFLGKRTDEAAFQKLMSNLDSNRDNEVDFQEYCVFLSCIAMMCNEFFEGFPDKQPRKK
#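 Test system – S100A4 monomer (human) · Compound – single-point compound testing · Schedule – 5 min incubation before reading · Probe or stimulus – TAMRA-labelled myosin IIA heavy-chain peptide probe, 5 nM · Benchmarks – neutral control DMSO, positive control TFP · Medium – Calcium-containing HEPES buffer, pH 7.2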
# AID977621 – wild-type E. coli growth inhibition versus H69 humanized strain – H69 mutant RFP, wild-type GFP, cherry-pick, dose response | shares compounds with Ecoli rRNA inh | fluorescence, 24 h | activity change, negative = inhibition at 50 µM | 1,900 tested, under 10 active;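 active means Wild-type ribosome reporter drop at least double the humanized mutant ribosome reporter drop, growth loss under a set limit; inconclusive means no clear call, values can overlap the other calls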;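 further: wild-type GFP and H69 mutant RFP strains grown together 50/50 in each well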
# AID977628 – E. coli growth inhibition, wild-type GFP versus h24 humanized RFP strain, dose response, h24 mutant RFP vs wild-type GFP, cherry-pick; shares compounds with Ecoli rRNA inh; E. coli WT GFP strain growth, fluorescence, 24 h; activity change, negative = inhibition at 50 µM; 1,900 tested, under 10 active; AID 977628;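 active means compound lowering the normal-ribosome reporter at least twice as much as the humanized-ribosome reporter, growth loss under a set limit; inconclusive means no clear call, values can overlap the other calls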;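 further: wild-type GFP and h24 humanized RFP strains co-cultured 1 to 1 per well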
# The depositor's hits bear a star; u = inconclusive; x = no result shown; ! = a repeat was not active; [ ] = another dose, or the depositor's remark. This is a sample that favours compounds with a hit; in the whole collection about 2.6% have one here.
SMILES,FN deposit inh,Env fusion inh,Ecoli rRNA inh,miR122 inh,Vif imaging,S100A4 inh HTS,AID977621,AID977628
CCOc1ncccc1C(=O)OCC(=O)NCCCc1ccccc1,-3,u,-21*,2,5,-2,-7.2,-13
O=C(COC(=O)c1cccc(S(=O)(=O)N2CCCCC2)c1)NCc1cccc(Cl)c1,-5,20,-15*,-6,x,6,x,2.4
CC[n+]1c(C)cc2c(sc3ccccc32)c1C,x,22,-22*,x,-4,-3,-8.4,-10
C[C@@H]1CN([C@H](C)CO)C(=O)c2cc(NS(=O)(=O)c3ccc(F)cc3)ccc2O[C@H]1CN(C)S(=O)(=O)c1ccccc1,x,11[16.7 µM],-3,2[16.7 µM],x,x,x,x
COc1ccccc1NC(=S)NC1CCCCC1,1,3,x,9,0,x,x,x
O=c1[nH][nH]cc1C=Nc1ccccc1Cl,3,5,12,x,-5,-7,x,x
O=C(Nc1ccc(Cl)c(Cl)c1)N[C@H]1CC[C@@H](CCn2cc(C3CCCCC3)nn2)O[C@@H]1CO,-4,20[16.7 µM],-44*,x,x,-17,x,u
NC(=O)NC(c1ccccc1)c1ccccc1F (stereo not given),x,-12,x,-4,1,x,x,x
FC(F)(F)c1ccc(Cl)c(-n2c(Cc3cccs3)n[nH]c2=S)c1,2,-6,-33*,9,1,-5,-18,x
CN(C)C(=O)c1cccc(-c2ccc(C3[C@H]4CNC[C@@H]3N4S(=O)(=O)c3ccccc3F)cc2)c1 (stereo not given in full),-6,x,-22*!,x,x,x,-8,u
CC(C)NC(=O)N[C@@H]1C=C[C@H](CC(=O)O)O[C@@H]1CO,-9,2[16.7 µM],1,x,x,16,x,x
C[C@H](O)C#Cc1cnc2c(c1)C(=O)N([C@H](C)CO)C[C@H](C)[C@H](CN(C)C(=O)Cc1ccccn1)O2,-1,1[16.7 µM],1,1[16.7 µM],x,0,x,x
COc1cc(OC)cc(C(=O)Nc2ccc(S(=O)(=O)Nc3cnc4ccccc4n3)cc2)c1,-3,2,-44*,13,-7,9,-1.6,x
O=C(O)CNC(=O)C(c1ccccc1)c1ccccc1,2,4,-17*,2,13,0,-6.8,-7
N#Cc1nc(-c2ccco2)oc1NCc1ccccc1Cl,0,3,-27*,0,-2,7,-4.4,-12
C[C@@H]1CN([C@H](C)CO)C(=O)c2cc(-c3ccccc3)cnc2O[C@H]1CN(C)Cc1ccccc1,-2,1[16.7 µM],0,5[16.7 µM],x,-4,x,x
Cc1cccc(C(=O)N[C@H](C(=O)Nc2nc(C)cs2)C(C)C)c1,4,-9,x,2,0,12,x,x
Cc1ccc(C(=O)Nc2cccc([N+](=O)[O-])c2)cc1S(=O)(=O)Nc1ccc(NC(=O)c2ccccc2)cc1,9,24,x,x,-4,x,x,x
O=C(O)CSc1nnc(-c2ccc(Cl)cc2Cl)n1-c1ccc(Br)cc1,10,-17,-30*,3,5,-3,-16,x
NS(=O)(=O)c1ccc(NC(=O)CCC(=O)O)cc1,-4,2,-11*,4,-8,0,-6.3,u
CCC(=O)NC(=S)Nc1ccc(N2CCOCC2)cc1,-2,-12,8,x,-2,-4,x,x
O=S(=O)(N[C@@H]1CC[C@H](CCn2cc(-c3cccc(F)c3)nn2)O[C@H]1CO)c1ccc(F)cc1,6,6[16.7 µM],-7,x,x,11,x,x
Cc1ccc(NC(=O)C(NC2CCCc3ccccc32)c2ccccc2)cc1Cl (stereo not given),-5,-9,x,8,-16,x,x,x
COc1ccc([C@@H]2[C@@H]3C(=O)N(C(C)(C)C)C(=O)[C@@H]3[C@]3(C)C(=O)N(c4ccccc4)C(=O)N23)cc1,-18,26,5,x,x,2,x,x
Cc1ccn2cc(-c3cccc(NC(=O)c4cccs4)c3)nc2c1,-14,-36,-36*,x,-3,-1,-5.4,-13
SMILES,FN deposit inh,Env fusion inh,Ecoli rRNA inh,miR122 inh,Vif imaging,S100A4 inh HTS,AID977621,AID977628
Cc1onc(-c2c(Cl)cccc2Cl)c1C(=O)Nc1ccc(Cl)cn1,1,11,-20*,x,-7,2,-0.98,-3
COc1ccc2c3c(n(C)c2c1)[C@@H](CO)N(C(=O)c1cccnc1)CC31CN(C)C1,x,x,4,x,x,x,x,x
O=C(Nc1ccc(F)cc1)Nc1ccc2c(c1)[C@@H]1C[C@@H](CC(=O)N3CCCCC3)O[C@H](CO)[C@@H]1O2,-11,1[16.7 µM],-1,-3[16.7 µM],x,x,x,x
C[C@H]1CN([C@@H](C)CO)C(=O)c2cc(C3=CCCC3)cnc2O[C@@H]1CN(C)S(=O)(=O)c1cn(C)cn1,8,-8[16.7 µM],5,-3[16.7 µM],x,-8,x,x
COc1ccc(-c2cc(=O)oc3cc(OC(C)C(=O)NC(Cc4c[nH]c5ccc(O)cc45)C(=O)O)ccc23)cc1 (stereo not given),x,x,x,-1,-10,1,x,x
CCc1cc(CN2CCOCC2)c(NC(=O)c2ccccc2)s1,-4,-1,-17*,11,0,-10,-0.08,-4.8
CCCN1C(=O)C(O)(c2c(C)[nH]c3ccccc23)c2ccccc21 (stereo not given),-5,19,-18*,0,0,-1,-4.7,-5.6
O=c1c2ccccc2nc(SCc2ccccc2)n1CC1CCCO1 (stereo not given),2,35,-21*,x,0,-4,-12,-18
CCOC(=O)CN1C(=O)C(CC)Oc2ccc(Cl)cc21 (stereo not given),x,x,-30*,1,-5,0,-14,-16
COc1cccc(S(=O)(=O)N2CCCCN3[C@H](CO)[C@H](c4ccc(C#CC(C)C)cc4)[C@@H]3C2)c1,x,x,-4,-27[16.7 µM],x,-5,4.6,x
C=CCn1c(C)cc(C(=O)CSc2nnc(C3CC3)n2C2CC2)c1C,1,-19,-20*,-8,1,0,-20,x
CC(C)NC(=O)N1CC(=O)N2[C@@H](CO)[C@H](c3ccc(/C=C/c4ccccc4)cc3)[C@@H]2C1,22,x,-1,x,x,7,x,x
O=C(Nc1cccnc1)c1ccc([N+](=O)[O-])o1,5,2,-19*,-3,-4,-1,x,u
CC(=O)C1=C(O)C(=O)N(c2ccc(C)cc2)C1c1ccc([N+](=O)[O-])cc1 (stereo not given),-4,-6,9,x,-2,3,x,x
CC(=O)N1CC[C@@H]2[C@H]1c1cc(-c3ccccc3)ccc1N(C)[C@@H]2CO,3,x,3,-7[16.7 µM],x,-3,x,x
Cc1ccc(-c2c[n+](CC(=O)Nc3ccccc3C)c3n2CCC3)cc1,2,-3,x,x,-6,0,x,x
